The record followed here is ChEMBL document CHEMBL1150404, “Synthesis, alpha 1-adrenoceptor antagonist activity, and SAR study of novel arylpiperazine derivatives of phenytoin” (Bioorg Med Chem, 2008).

The assay in a line: Displacement of [3H]prazosin from alpha-1-adrenoceptor in Wistar rat cerebral cortex membrane. Type of assay: tissue-based. The gist of the method:
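Rat brain homogenised in ice-cold 50 mM Tris–HCl pH 7.6, centrifuged twice at 20,000g for 20 min at 0–4 °C. Membranes incubated with [3H]prazosin 0.2 nM (α1) or [3H]clonidine 2 nM (α2) and 7–8 test concentrations (10^-11–10^-4 M). Filter-bound radioactivity counted by liquid scintillation; duplicates; curve-fitted, Ki by Cheng–Prusoff.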
`COc1ccccc1N1CCN(C(C)CN2C(=O)C3Nc4ccccc4C3N(C)C2=O)CC1` (centres undefined) came in with a Ki of 100 pM.
The figure for `CCOc1ccccc1N1CCN(CCCn2ncc(N3CCN(CCOc4ccccc4OC)CC3)c(Cl)c2=O)CC1` is 50 pM.
Next, `CCOc1ccccc1OCCN1CCN(c2cnn(CCN3CCN(c4ccccc4OC)CC3)c(=O)c2Cl)CC1`: 50 pM.
The figure for `COc1ccccc1N1CCN(CCN2C(=O)C3Nc4ccccc4C3N=C2C)CC1` (centres undefined) is 500 pM.
As to `COc1ccccc1N1CCN(CCCN2C(=O)NC3c4ccccc4SC3C2=O)CC1` (centres undefined), affinity was put at a Ki of 100 pM.
`COc1ccccc1N1CCN(C(C)CCN2C(=O)NC3c4ccccc4N(C)C3C2=O)CC1` (centres undefined): the affinity, expressed as Ki, was 100 pM.
The figure for `COc1ccccc1N1CCN(CCN2C(=O)C3Oc4ccccc4C3N(C)C2=O)CC1` (centres undefined) is 100 pM; for `COc1ccccc1OCCN1CCN(c2cnn(CCCCCN3CCN(c4ccccc4OC)CC3)c(=O)c2Cl)CC1` it is 50 pM; for `COc1ccccc1N1CCN(C(C)CCN2C(=O)NC3c4ccccc4OC3C2=O)CC1` (centres undefined) it is 100 pM.
`CCOc1ccccc1OCCN1CCN(c2cnn(CCN3CCN(c4ccccc4OC(C)C)CC3)c(=O)c2Cl)CC1`: the affinity, expressed as Ki, was 50 pM.
Consider `COc1ccccc1N1CCN(CCN2C(=O)C3Sc4ccccc4C3N(C)C2=O)CC1` (centres undefined), for which the Ki amounted to 100 pM.
As to `COc1ccccc1OCCN1CCN(c2cnn(CCN3CCN(c4ccccc4OC(C)C)CC3)c(=O)c2Cl)CC1`, the Ki stood at 50 pM.
Next, `COc1ccccc1N1CCN(CCN2C(=O)C3Nc4ccccc4C3N(C)C2=O)CC1` (centres undefined): 100 pM; `COc1ccccc1OCCN1CCN(c2cnn(CCCCN3CCN(c4ccccc4OC(C)C)CC3)c(=O)c2Cl)CC1`: 50 pM.
The figure for `COc1ccccc1N1CCN(C(C)CN2C(=O)C3Sc4ccccc4C3N(C)C2=O)CC1` (centres undefined) is 100 pM.
Compound `COc1ccccc1N1CCN(CCN2C(=O)C3Sc4ccccc4C3N=C2C)CC1` (centres undefined) showed a Ki of 500 pM.
Next, `COc1ccc(Cl)cc1N1CCN(CCN2C(=O)C3Nc4ccccc4C3N=C2C)CC1` (centres undefined): 500 pM; `CCOc1ccccc1N1CCN(CCCCn2ncc(N3CCN(CCOc4ccccc4OC)CC3)c(Cl)c2=O)CC1`: 50 pM.
As to `COc1ccccc1N1CCN(C(C)CN2C(=O)NC3c4ccccc4OC3C2=O)CC1` (centres undefined), the affinity, expressed as Ki, was 100 pM.
`COc1ccccc1OCCN1CCN(c2cnn(CCCCCCCN3CCN(c4ccccc4OC(C)C)CC3)c(=O)c2Cl)CC1` had a Ki of 50 pM.
Next, `COc1ccccc1N1CCN(C(C)CCN2C(=O)NC3c4ccccc4SC3C2=O)CC1` (centres undefined): 100 pM; `CCOc1ccccc1OCCN1CCN(c2cnn(CCCCCCCN3CCN(c4ccccc4OC(C)C)CC3)c(=O)c2Cl)CC1`: 50 pM; `COc1ccccc1N1CCN(C(C)CCN2C(=O)NC3c4ccccc4NC3C2=O)CC1` (centres undefined): 100 pM.
Consider `COc1ccccc1N1CCN(CCCN2C(=O)C3Oc4ccccc4C3N(C)C2=O)CC1` (centres undefined), for which the Ki worked out at 100 pM.
Next, `CCOc1ccccc1OCCN1CCN(c2cnn(CCCCCCCN3CCN(c4ccccc4OC)CC3)c(=O)c2Cl)CC1`: 50 pM; `COc1ccccc1N1CCN(C(C)CN2C(=O)C3C(c4ccccc4N3C)N(C)C2=O)CC1` (centres undefined): 100 pM.
Next, `CCOc1ccccc1OCCN1CCN(c2cnn(CCCCCCN3CCN(c4ccccc4OC(C)C)CC3)c(=O)c2Cl)CC1`: 50 pM; `COc1ccccc1N1CCN(C(C)CN2C(=O)NC3c4ccccc4N(C)C3C2=O)CC1` (centres undefined): 100 pM; `CCOc1ccccc1OCCN1CCN(c2cnn(CCCCN3CCN(c4ccccc4OCC)CC3)c(=O)c2Cl)CC1`: 50 pM.
Next, `CCOc1ccccc1OCCN1CCN(c2cnn(CCCCN3CCN(c4ccccc4OC(C)C)CC3)c(=O)c2Cl)CC1`: 50 pM; `COc1ccccc1N1CCN(CCN2C(=O)NC3c4ccccc4N(C)C3C2=O)CC1` (centres undefined): 100 pM; `COc1ccccc1N1CCN(C(C)CN2C(=O)NC3c4ccccc4SC3C2=O)CC1` (centres undefined): 100 pM.
With `CCOc1ccccc1OCCN1CCN(c2cnn(CCCN3CCN(c4ccccc4OC)CC3)c(=O)c2Cl)CC1`, the Ki is 50 pM.
`COc1ccccc1N1CCN(C(C)CCN2C(=O)C3Sc4ccccc4C3N(C)C2=O)CC1` (centres undefined): the Ki came to 100 pM.
The compound `COc1ccccc1N1CCN(CCCCCCCn2ncc(N3CCN(CC4COc5ccccc5O4)CC3)c(Cl)c2=O)CC1` (centres undefined) returned a Ki of 50 pM.
Consider `COc1ccccc1N1CCN(CCCN2C(=O)NC3c4ccccc4NC3C2=O)CC1` (centres undefined), for which the Ki amounted to 100 pM.
Next, `COc1ccc(Cl)cc1N1CCN(CCN2C(=O)C3Sc4ccccc4C3N=C2C)CC1` (centres undefined): 500 pM; `CCOc1ccccc1OCCN1CCN(c2cnn(CCCCCN3CCN(c4ccccc4OC)CC3)c(=O)c2Cl)CC1`: 50 pM; `CCOc1ccccc1OCCN1CCN(c2cnn(CCCCCCN3CCN(c4ccccc4OC)CC3)c(=O)c2Cl)CC1`: 50 pM.
Next, `COc1ccccc1OCCN1CCN(c2cnn(CCCCCCN3CCN(c4ccccc4OC(C)C)CC3)c(=O)c2Cl)CC1`: 50 pM.
Next, `COc1ccccc1OCCN1CCN(c2cnn(CCCN3CCN(c4ccccc4OC(C)C)CC3)c(=O)c2Cl)CC1`: 50 pM; `COc1ccccc1N1CCN(CCCCCCCn2nc(-n3ccc4ccccc43)ccc2=O)CC1`: 200 pM; `CCOc1ccccc1OCCN1CCN(c2cnn(CCCCCCCN3CCN(c4ccccc4OCC)CC3)c(=O)c2Cl)CC1`: 50 pM.
Turning to `COc1ccccc1OCCN1CCN(c2cnn(CCCCCCCN3CCN(c4ccccc4OC)CC3)c(=O)c2Cl)CC1`, the affinity, expressed as Ki, was 50 pM.
Next, `CCOc1ccccc1OCCN1CCN(c2cnn(CCCCN3CCN(c4ccccc4OC)CC3)c(=O)c2Cl)CC1`: 50 pM; `CCOc1ccccc1OCCN1CCN(c2cnn(CCCCCCN3CCN(c4ccccc4OCC)CC3)c(=O)c2Cl)CC1`: 50 pM; `COc1ccccc1N1CCN(C(C)CCN2C(=O)C3Oc4ccccc4C3N(C)C2=O)CC1` (centres undefined): 100 pM.
The figure for `CCOc1ccccc1OCCN1CCN(c2cnn(CCCCCN3CCN(c4ccccc4OCC)CC3)c(=O)c2Cl)CC1` is 50 pM; for `O=c1ccc(-n2ccnc2)nn1CCCN1CCN(c2ccccc2Cl)CC1` it is 200 pM.
With `COc1ccccc1N1CCN(CCN2C(=O)NC3c4ccccc4SC3C2=O)CC1` (centres undefined), affinity was put at a Ki of 100 pM.
The figure for `CCOc1ccccc1N1CCN(CCn2ncc(N3CCN(CCOc4ccccc4OC)CC3)c(Cl)c2=O)CC1` is 50 pM; for `COc1ccccc1OCCN1CCN(c2cnn(CCN3CCN(c4ccccc4OC)CC3)c(=O)c2Cl)CC1` it is 50 pM; for `COc1ccccc1N1CCN(CCCN2C(=O)NC3c4ccccc4N(C)C3C2=O)CC1` (centres undefined) it is 100 pM.
Next, `CCOc1ccccc1N1CCN(CCCCCCn2ncc(N3CCN(CCOc4ccccc4OC)CC3)c(Cl)c2=O)CC1`: 50 pM; `COc1cc2nc(N3CCN(C(=O)c4ccco4)CC3)nc(N)c2cc1OC` [PRAZOSIN]: 240 pM.
`COc1ccccc1OCCN1CCN(c2cnn(CCCN3CCN(c4ccccc4OC)CC3)c(=O)c2Cl)CC1`: the affinity corresponds to a Ki of 50 pM.
Next, `CCOc1ccccc1OCCN1CCN(c2cnn(CCCN3CCN(c4ccccc4OCC)CC3)c(=O)c2Cl)CC1`: 50 pM.
Turning to `CCOc1ccccc1N1CCN(CCCCCCCn2ncc(N3CCN(CCOc4ccccc4OC)CC3)c(Cl)c2=O)CC1`, the Ki came to 50 pM.
Regarding `COc1ccccc1N1CCN(CCCN2C(=O)C3C(c4ccccc4N3C)N(C)C2=O)CC1` (centres undefined), the Ki turned out to be 100 pM.

In general, Ki refers to a dissociation constant, usually derived from enzyme kinetics or from competition with a known ligand. Higher therefore signals a looser hold on the target.
